Activity calls are given as the source filed them. The rule behind the calls is not given here.
Key:
Histone deacetylase 5 = Histone deacetylase 5 (Homo sapiens, UniProt Q9UQL6); assay: Inhibition of recombinant full length N-terminal GST-tagged human HDAC5 expressed in baculovirus infected Sf9 cells using Ac-peptide-AMC as substrate after 1 hr by fluorescence assay
[1] = Half life in Sprague-Dawley rat at 5 mg/kg, iv measured upto 24 hrs by LC-MS/MS analysis; format: ADME, organism-based; conditions: in vivo
Summary of the method: (§1)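 SD rats (200-250 g), six per time point, given 5 mg/kg as a tail-vein bolus or orally. Blood was taken by cardiac puncture before dosing and at 5, 15, 30, 45 min and 1, 2, 4, 6, 8, 10, 12 and 24 h. Plasma was spun at 4000 g for 15 min at 4 °C and stored at -80 °C. Analysis was LC-MS/MS with multiple-reaction monitoring, followed by noncompartmental analysis.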

Ramos = assay: Antiproliferative activity against human Ramos cells after 72 hrs by MTT assay; format: functional, cell-based
[2] = Cmax in Sprague-Dawley rat at 5 mg/kg, po measured upto 24 hrs by LC-MS/MS analysis; format: ADME, organism-based; parameters: dose 5 mg/kg, route oral; conditions: in vivo; summary of the method: as §1
Daudi [3] = assay: Antitumour activity against human Daudi cells xenografted in NOD/SCID mouse assessed as DNA damage at 10 mg/kg, iv treated on day 1,3 and 5 per week; format: functional, organism-based
Summary of the method: (§2)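 Daudi s.c. xenografts in female NOD/SCID mice (5–6 weeks) were randomized six per group at 100–200 mm3. Dosing was 10 mg/kg i.v. or 20 mg/kg p.o. in 8% HP-β-CD on days 1, 3 and 5 weekly. Tumors were collected at study end for immunohistochemistry, with comparison to the control group.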

[4] = Cmax in Sprague-Dawley rat at 5 mg/kg, iv measured upto 24 hrs by LC-MS/MS analysis; format: ADME, organism-based; parameters: dose 5 mg/kg, route intravenous; conditions: in vivo; summary of the method: as §1
Daudi [5] = assay: Antitumour activity against human Daudi cells xenografted in NOD/SCID mouse assessed as reduction in tumour growth at 20 mg/kg, po treated on day 1,3 and 5 per week and measured for every 2 days; format: functional; conditions: read-out: TGI
Summary of the method: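 Daudi cells (107 in 100 µL serum-free RPMI 1640) were injected s.c. into the right flank of 5–6 week female NOD/SCID mice. At 100–200 mm3, mice were randomized six per group. Dosing was 10 mg/kg i.v. or 20 mg/kg p.o. in 8% HP-β-CD on days 1, 3 and 5 each week. Tumors were measured by caliper every 2 days, with TV = length × width² × 0.5.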

A2780S = assay: Antiproliferative activity against human A2780S cells after 72 hrs by MTT assay; format: functional, cell-based
JeKo-1 [6] = assay: Induction of apoptosis in human JeKo1 cells assessed as early apoptotic cells at 1000 nM after 48 hrs by annexin V-FITC/propidium iodide staining-based flow cytometric method (reference value: 3.34 %); format: functional
Summary of the method: (§3)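 Jeko-1 cells were grown in RPMI-1640 with 10% FBS at 37 °C under 5% CO2. They were exposed to 0, 10, 100 or 1000 nM for 48 h, then apoptosis induction was analysed.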

[7] = target: Histone deacetylase 3/Nuclear receptor corepressor 2 (HDAC3/NCoR2) (Homo sapiens, UniProt O15379); assay: Inhibition of human recombinant full length C-terminal His-tagged HDAC3 (1 to 428 residues)/N-terminal GST-tagged NCOR2 (395 to 489 residues) expressed in Sf9 cells using Ac-peptide-AMC as substrate after 1 hr by fluorescence assay
JeKo-1 [8] = assay: Induction of apoptosis in human JeKo1 cells assessed as late apoptotic cells at 1000 nM after 48 hrs by annexin V-FITC/propidium iodide staining-based flow cytometric method (reference value: 3.07 %); format: functional; summary of the method: as §3
MCF7 = assay: Antiproliferative activity against human MCF7 cells after 72 hrs by MTT assay; format: functional, cell-based; conditions: MCF7, 72 h
Daudi [9] = assay: Antitumour activity against human Daudi cells xenografted in NOD/SCID mouse assessed as DNA damage at 20 mg/kg, po treated on day 1,3 and 5 per week; format: functional, organism-based; summary of the method: as §2
MM1.S = assay: Antiproliferative activity against human MM1S cells after 72 hrs by MTT assay; format: functional, cell-based
[10] = target: T1, Protein deacetylase HDAC6 (Homo sapiens) (UniProt Q9UBN7); assay: Inhibition of HDAC6 in human MM1S cells assessed as increase in alpha tubulin acetylation after 6 hrs by Western blot analysis; format: cell-based
T1 sequence (whole entry): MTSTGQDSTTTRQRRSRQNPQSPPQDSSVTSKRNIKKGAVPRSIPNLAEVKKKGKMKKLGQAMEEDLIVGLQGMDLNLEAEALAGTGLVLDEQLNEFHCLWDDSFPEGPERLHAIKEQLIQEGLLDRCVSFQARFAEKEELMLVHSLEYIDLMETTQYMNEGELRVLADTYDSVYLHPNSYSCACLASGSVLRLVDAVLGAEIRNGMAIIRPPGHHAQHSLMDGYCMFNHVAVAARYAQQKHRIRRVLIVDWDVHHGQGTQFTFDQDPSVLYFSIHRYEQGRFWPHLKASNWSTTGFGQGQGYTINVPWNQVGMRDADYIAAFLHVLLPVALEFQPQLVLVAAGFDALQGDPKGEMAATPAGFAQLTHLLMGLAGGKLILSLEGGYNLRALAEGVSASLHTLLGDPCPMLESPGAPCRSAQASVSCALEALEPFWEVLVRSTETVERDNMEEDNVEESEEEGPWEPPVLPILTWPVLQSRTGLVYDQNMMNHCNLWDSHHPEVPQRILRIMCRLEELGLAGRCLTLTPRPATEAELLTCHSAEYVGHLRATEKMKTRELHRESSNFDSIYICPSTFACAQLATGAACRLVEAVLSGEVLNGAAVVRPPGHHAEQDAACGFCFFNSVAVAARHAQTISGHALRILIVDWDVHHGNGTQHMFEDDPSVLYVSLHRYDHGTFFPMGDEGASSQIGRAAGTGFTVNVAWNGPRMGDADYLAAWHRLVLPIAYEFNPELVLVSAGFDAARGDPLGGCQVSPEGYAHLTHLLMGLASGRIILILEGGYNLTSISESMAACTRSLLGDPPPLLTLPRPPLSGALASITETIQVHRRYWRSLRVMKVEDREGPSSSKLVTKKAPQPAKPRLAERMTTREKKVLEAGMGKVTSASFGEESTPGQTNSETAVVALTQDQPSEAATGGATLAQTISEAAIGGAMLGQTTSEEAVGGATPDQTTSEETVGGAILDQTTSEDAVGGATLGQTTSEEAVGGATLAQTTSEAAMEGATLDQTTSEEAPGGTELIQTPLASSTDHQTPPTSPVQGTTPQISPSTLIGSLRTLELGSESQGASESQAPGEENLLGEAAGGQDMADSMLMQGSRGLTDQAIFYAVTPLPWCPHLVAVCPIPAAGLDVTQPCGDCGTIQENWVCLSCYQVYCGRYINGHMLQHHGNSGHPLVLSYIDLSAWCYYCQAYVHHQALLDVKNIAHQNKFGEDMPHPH

Histone deacetylase 3/Nuclear receptor corepressor 2 (HDAC3/NCoR2), sequence (O15379 whole entry, the tested form may be a part): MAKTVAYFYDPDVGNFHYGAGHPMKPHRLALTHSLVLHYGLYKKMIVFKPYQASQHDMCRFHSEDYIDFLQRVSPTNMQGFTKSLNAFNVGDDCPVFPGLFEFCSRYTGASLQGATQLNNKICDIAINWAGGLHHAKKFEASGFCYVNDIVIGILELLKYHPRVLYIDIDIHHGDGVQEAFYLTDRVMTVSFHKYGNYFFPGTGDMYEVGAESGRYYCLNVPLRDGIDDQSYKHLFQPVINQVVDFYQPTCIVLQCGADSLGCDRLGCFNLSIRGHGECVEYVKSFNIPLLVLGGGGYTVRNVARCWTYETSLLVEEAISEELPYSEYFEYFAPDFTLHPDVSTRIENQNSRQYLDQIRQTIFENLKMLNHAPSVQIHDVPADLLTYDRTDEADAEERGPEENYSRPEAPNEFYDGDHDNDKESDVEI
Histone deacetylase 3/Nuclear receptor corepressor 2 (HDAC3/NCoR2), sequence (Q9Y618 whole entry, further chain, the tested form may be a part): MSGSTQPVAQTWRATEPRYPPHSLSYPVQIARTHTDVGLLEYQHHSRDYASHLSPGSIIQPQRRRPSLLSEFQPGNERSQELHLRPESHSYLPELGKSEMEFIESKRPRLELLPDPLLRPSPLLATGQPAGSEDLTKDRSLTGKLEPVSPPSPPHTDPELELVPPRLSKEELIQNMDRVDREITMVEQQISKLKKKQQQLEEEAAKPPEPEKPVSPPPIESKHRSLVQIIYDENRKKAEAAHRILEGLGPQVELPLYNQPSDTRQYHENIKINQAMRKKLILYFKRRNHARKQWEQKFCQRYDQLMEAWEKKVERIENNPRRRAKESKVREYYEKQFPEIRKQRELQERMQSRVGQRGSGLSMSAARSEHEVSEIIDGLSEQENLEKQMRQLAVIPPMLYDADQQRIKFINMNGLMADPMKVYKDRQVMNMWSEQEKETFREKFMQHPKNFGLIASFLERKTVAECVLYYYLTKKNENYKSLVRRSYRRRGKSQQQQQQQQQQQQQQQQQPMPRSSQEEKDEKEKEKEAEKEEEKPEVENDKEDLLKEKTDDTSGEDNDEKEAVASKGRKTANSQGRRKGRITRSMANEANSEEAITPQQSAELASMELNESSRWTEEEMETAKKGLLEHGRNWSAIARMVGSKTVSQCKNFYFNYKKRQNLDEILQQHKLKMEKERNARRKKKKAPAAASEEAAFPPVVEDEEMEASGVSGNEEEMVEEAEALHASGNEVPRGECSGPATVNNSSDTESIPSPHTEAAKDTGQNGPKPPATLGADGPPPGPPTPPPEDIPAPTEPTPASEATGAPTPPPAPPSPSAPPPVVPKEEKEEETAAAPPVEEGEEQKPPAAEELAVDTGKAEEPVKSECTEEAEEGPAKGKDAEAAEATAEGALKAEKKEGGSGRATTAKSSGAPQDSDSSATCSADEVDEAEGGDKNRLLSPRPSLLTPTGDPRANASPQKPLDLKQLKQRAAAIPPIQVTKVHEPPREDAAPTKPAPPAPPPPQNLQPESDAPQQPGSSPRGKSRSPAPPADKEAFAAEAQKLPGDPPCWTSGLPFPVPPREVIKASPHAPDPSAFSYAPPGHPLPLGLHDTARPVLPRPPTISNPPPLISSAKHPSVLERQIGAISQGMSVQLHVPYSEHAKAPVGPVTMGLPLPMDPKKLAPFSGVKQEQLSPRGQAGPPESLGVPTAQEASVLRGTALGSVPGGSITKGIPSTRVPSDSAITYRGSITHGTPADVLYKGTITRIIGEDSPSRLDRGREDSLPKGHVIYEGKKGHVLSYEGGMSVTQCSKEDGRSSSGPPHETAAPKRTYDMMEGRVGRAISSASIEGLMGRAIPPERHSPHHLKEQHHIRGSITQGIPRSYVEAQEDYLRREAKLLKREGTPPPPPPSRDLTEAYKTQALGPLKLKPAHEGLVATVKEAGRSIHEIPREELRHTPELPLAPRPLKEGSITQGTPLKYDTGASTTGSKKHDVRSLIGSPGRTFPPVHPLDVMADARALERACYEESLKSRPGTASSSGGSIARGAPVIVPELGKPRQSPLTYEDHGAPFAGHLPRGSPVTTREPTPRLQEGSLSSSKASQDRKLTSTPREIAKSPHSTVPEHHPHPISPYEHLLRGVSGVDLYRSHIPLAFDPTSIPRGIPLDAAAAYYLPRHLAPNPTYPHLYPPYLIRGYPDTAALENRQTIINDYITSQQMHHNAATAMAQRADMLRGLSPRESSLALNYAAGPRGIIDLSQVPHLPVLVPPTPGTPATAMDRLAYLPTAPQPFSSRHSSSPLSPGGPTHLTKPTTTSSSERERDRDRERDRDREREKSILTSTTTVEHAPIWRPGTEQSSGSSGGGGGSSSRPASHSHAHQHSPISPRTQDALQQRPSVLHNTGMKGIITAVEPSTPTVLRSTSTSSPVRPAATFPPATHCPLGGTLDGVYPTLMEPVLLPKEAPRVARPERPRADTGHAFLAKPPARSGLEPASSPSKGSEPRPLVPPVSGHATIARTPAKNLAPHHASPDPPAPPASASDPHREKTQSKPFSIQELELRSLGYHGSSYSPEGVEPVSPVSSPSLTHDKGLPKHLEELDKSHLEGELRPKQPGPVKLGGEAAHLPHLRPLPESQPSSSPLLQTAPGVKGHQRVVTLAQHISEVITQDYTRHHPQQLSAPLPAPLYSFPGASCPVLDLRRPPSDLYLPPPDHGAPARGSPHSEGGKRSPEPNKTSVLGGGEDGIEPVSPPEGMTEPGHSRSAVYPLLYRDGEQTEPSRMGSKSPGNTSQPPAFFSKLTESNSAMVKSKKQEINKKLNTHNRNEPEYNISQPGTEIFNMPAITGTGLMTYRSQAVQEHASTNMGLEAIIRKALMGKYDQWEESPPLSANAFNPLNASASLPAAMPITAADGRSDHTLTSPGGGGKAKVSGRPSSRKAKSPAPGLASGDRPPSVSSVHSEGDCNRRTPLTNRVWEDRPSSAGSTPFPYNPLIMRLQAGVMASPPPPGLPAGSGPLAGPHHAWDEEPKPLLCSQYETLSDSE
Histone deacetylase 5, sequence (Q9UQL6 whole entry): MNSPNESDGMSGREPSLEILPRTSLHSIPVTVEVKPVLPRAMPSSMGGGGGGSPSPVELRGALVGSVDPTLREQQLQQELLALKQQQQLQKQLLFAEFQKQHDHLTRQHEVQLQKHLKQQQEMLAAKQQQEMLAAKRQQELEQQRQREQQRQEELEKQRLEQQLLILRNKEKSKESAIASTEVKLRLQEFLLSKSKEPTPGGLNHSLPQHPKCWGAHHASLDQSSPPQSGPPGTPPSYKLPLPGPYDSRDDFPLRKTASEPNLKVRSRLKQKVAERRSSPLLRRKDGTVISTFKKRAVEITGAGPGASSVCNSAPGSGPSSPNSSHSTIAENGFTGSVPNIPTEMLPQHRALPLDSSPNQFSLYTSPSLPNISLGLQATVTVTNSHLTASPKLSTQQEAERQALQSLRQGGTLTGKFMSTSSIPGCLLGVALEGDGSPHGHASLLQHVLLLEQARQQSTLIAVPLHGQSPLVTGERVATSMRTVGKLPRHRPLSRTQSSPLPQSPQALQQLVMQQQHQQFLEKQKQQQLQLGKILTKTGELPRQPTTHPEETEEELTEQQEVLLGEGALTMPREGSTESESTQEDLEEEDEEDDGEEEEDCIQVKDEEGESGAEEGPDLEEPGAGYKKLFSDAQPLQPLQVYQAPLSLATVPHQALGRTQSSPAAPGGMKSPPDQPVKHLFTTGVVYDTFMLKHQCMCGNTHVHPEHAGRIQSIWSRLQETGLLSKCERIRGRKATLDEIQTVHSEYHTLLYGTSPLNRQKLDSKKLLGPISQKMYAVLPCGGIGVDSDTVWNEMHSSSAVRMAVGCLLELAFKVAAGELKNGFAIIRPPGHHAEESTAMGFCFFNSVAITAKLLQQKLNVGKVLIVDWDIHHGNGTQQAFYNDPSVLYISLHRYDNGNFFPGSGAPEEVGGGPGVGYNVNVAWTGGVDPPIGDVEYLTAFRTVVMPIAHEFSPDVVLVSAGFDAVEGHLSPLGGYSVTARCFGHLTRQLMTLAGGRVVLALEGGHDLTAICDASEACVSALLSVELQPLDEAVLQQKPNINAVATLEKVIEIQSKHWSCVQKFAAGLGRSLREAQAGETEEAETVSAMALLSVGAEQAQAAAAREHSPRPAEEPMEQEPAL

SMILES: Cc1ccc(CN2CCC(c3noc(CN(C)c4ncc(C(=O)NO)cn4)n3)CC2)cc1
- IC50 (Histone deacetylase 5): 540 nM
- half-life [1]: 23.4 min
- IC50 (Ramos): 17.8 nM
- Cmax [2]: 241 ng/mL
- Activity (Daudi [3]): Active
- Cmax [4]: 955 ng/mL
- inhibition in vivo at 20 mg/kg (Daudi [5]): 53.8%
- IC50 (A2780S): 40 nM
- Activity (JeKo-1 [6]): 42.7%
- IC50 [7]: 3 nM
- Activity (JeKo-1 [8]): 30.4%
- IC50 (MCF7): 14.4 nM
- Activity (Daudi [9]): Active
- IC50 (MM1.S): 9.8 nM
- inhibition [10]: Dose-dependent effect
